Results reported in ChEMBL document CHEMBL1781959, “Synthesis and in vitro antitumor activity of substituted quinazoline and quinoxaline derivatives: search for anticancer agent” (Eur J Med Chem, 2011).

Assays:
RXF 393 = assay: Growth inhibition of human RXF393 cells after 48 hrs by SRB assay; format: functional; conditions: RXF 393, 48 h
How it was run: (§1)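 NCI 60-panel five-dose assay at 0.01, 0.1, 1, 10 and 100 μM. Cells in RPMI 1640 with 5% FBS and 2 mM L-glutamine, preincubated 24 h, with time-zero plates TCA-fixed. Drug exposure 48 h at 37 °C. Read by SRB staining at 515 nm. GI50 is the concentration where [(Ti−Tz)/(C−Tz)]×100 = 50, taken from log concentration versus % growth curves.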

SK-OV-3 = assay: Cytotoxicity against human SKOV3 cells after 48 hrs by SRB assay; format: cell-based; conditions: sk-ov-3, 48 h
How it was run: (§2)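 NCI-60 five-dose screen in RPMI 1640 with 5% FBS and 2 mM L-glutamine; 5000–40,000 cells/well, 24 h pre-incubation. DMSO stocks diluted to 0.01, 0.1, 1, 10 and 100 μM final; 48 h at 37 °C, 5% CO2. Fixed with TCA (10% final adherent, 16% suspension), stained with 0.4% SRB, A515. GI50, TGI and LC50 taken from time-zero, control and test absorbances.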

NCI-H23 [1] = assay: Growth inhibition of human NCI-H23 cells after 48 hrs by SRB assay; format: functional; conditions: NCI-H23, 48 h; how it was run: as §1
HL-60(TB) = assay: Growth inhibition of human HL-60(TB) cells after 48 hrs by SRB assay; format: functional; conditions: HL-60, 48 h
UACC-257 [2] = assay: Cytotoxicity against human UACC257 cells after 48 hrs by SRB assay; format: cell-based; conditions: uacc-257, 48 h
How it was run: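 NCI-60 five-dose screen. Cells grown in RPMI 1640 with 5% FBS and 2 mM L-glutamine and pre-incubated 24 h; a time-zero plate is TCA-fixed. Drug added at 0.01, 0.1, 1, 10 and 100 µM (DMSO stock) for 48 h at 37 °C, 5% CO2. Fixed with cold TCA (10% final for adherent, 16% for suspension cells), stained with 0.4% SRB, A515. GI50, TGI and LC50 taken from dose-response curves.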

NCI/ADR-RES [3] = assay: Growth inhibition of human NCI/ADR-RES cells after 48 hrs by SRB assay; format: functional; how it was run: as §1
UACC-257 [4] = assay: Growth inhibition of human UACC257 cells after 48 hrs by SRB assay; format: functional; conditions: UACC-257, 48 h
How it was run: (§3)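 NCI-60 panel cells grown in RPMI 1640 with 5% FBS and 2 mM L-glutamine, then seeded at 5000–40,000 cells/well by doubling time and preincubated for 24 h. Compound in DMSO was tested either at 10^-5 M alone or at 0.01–100 μM in five doses, for 48 h at 37 °C. Cells were fixed with cold TCA (10% final), stained with SRB, and read at 515 nm. GI50 was taken from % growth relative to time-zero and control wells.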

UO-31 = assay: Growth inhibition of human UO31 cells after 48 hrs by SRB assay; format: functional; conditions: UO-31, 48 h; how it was run: as §3
NCI-H460 = assay: Cytotoxicity against human NCI-H460 cells after 48 hrs by SRB assay; format: cell-based; conditions: nci-h460, 48 h; how it was run: as §2
SK-MEL-28 = assay: Cytotoxicity against human SK-MEL-28 cells after 48 hrs by SRB assay; format: cell-based; conditions: sk-mel-28, 48 h; how it was run: as §2
MDA-MB-468 = assay: Cytotoxicity against human MDA-MB-468 cells after 48 hrs by SRB assay; format: cell-based; conditions: mda-mb-468, 48 h; how it was run: as §2
A498 = assay: Cytotoxicity against human A498 cells after 48 hrs by SRB assay; format: cell-based; conditions: a498, 48 h; how it was run: as §2
U-251 = assay: Growth inhibition of human U251 cells after 48 hrs by SRB assay; format: functional; conditions: U-251, 48 h; how it was run: as §3
MCF7 = assay: Cytotoxicity against human MCF7 cells after 48 hrs by SRB assay; format: cell-based; conditions: mcf7, 48 h; how it was run: as §2
TK-10 = assay: Growth inhibition of human TK10 cells after 48 hrs by SRB assay; format: functional; conditions: TK-10, 48 h; how it was run: as §3
[5] = Growth inhibition of human […] cells after 48 hrs by SRB assay; format: functional; how it was run: as §1
PC-3 = assay: Cytotoxicity against human PC3 cells after 48 hrs by SRB assay; format: cell-based; conditions: pc-3, 48 h; how it was run: as §2
T47D = assay: Growth inhibition of human T47D cells after 48 hrs by SRB assay; format: functional; how it was run: as §3
MDA-MB-435 [6] = assay: Cytotoxicity against human MDA-MB-435 cells after 48 hrs by SRB assay; format: cell-based; conditions: mda-mb-435, 48 h; how it was run: as §2
OVCAR-8 = assay: Cytotoxicity against human OVCAR8 cells after 48 hrs by SRB assay; format: cell-based; conditions: ovcar-8, 48 h; how it was run: as §2
UACC-62 = assay: Growth inhibition of human UACC62 cells after 48 hrs by SRB assay; format: functional; conditions: UACC-62, 48 h; how it was run: as §3
NCI-H23 [7] = assay: Cytotoxicity against human NCI-H23 cells after 48 hrs by SRB assay; format: cell-based; conditions: nci-h23, 48 h; how it was run: as §2
[8] = Cytotoxicity against human Hs 578T cells after 48 hrs by SRB assay; format: cell-based; how it was run: as §2
NCI-H226 = assay: Cytotoxicity against human NCI-H226 cells after 48 hrs by SRB assay; format: cell-based; conditions: nci-h226, 48 h; how it was run: as §2
NCI/ADR-RES [9] = assay: Cytotoxicity against human NCI/ADR-RES cells after 48 hrs by SRB assay; format: cell-based; how it was run: as §2
CCRF-CEM = assay: Growth inhibition of human CCRF-CEM cells after 48 hrs by SRB assay; format: functional; how it was run: as §1
MDA-MB-435 [10] = assay: Growth inhibition of human MDA-MB-435 cells after 48 hrs by SRB assay; format: functional; conditions: MDA-MB-435, 48 h; how it was run: as §1
OVCAR-4 = assay: Growth inhibition of human OVCAR4 cells after 48 hrs by SRB assay; format: functional; conditions: OVCAR-4, 48 h; how it was run: as §1
KM12 = assay: Growth inhibition of human KM12 cells after 48 hrs by SRB assay; format: functional; conditions: KM12, 48 h; how it was run: as §1
BT-549 = assay: Cytotoxicity against human BT549 cells after 48 hrs by SRB assay; format: cell-based; conditions: bt-549, 48 h; how it was run: as §2
SF-295 = assay: Growth inhibition of human SF295 cells after 48 hrs by SRB assay; format: functional; conditions: SF-295, 48 h; how it was run: as §1
SNB-19 = assay: Growth inhibition of human SNB19 cells after 48 hrs by SRB assay; format: functional; conditions: SNB-19, 48 h; how it was run: as §3
SF-268 = assay: Growth inhibition of human SF268 cells after 48 hrs by SRB assay; format: functional; conditions: SF-268, 48 h; how it was run: as §1
HT-29 = assay: Cytotoxicity against human HT-29 cells after 48 hrs by SRB assay; format: cell-based; conditions: ht-29, 48 h; how it was run: as §2

`O=c1c2ccccc2nc(-c2ccco2)n1/N=C/c1ccccc1Cl` gave a GI50 (RXF 393) of 11.6 µM, a TGI (RXF 393) of 42.6 µM and an LC50 (SK-OV-3) greater than 100 µM. It also gave a GI50 (NCI-H23 [1]) of 7.87 µM, a TGI (NCI-H23 [1]) greater than 100 µM and a GI50 (HL-60(TB)) of 23.8 µM. It also gave a TGI (HL-60(TB)) greater than 100 µM, an LC50 (UACC-257 [2]) greater than 100 µM and a GI50 (NCI/ADR-RES [3]) of 2.45 µM. The TGI (NCI/ADR-RES [3]) was 8.78 µM, the GI50 (UACC-257 [4]) was 8.34 µM and the TGI (UACC-257 [4]) was greater than 100 µM. For the same compound, the GI50 (UO-31) was 6.12 µM, the TGI (UO-31) was greater than 100 µM and the LC50 (NCI-H460) was greater than 100 µM. The LC50 (SK-MEL-28) was greater than 100 µM, the LC50 (MDA-MB-468) was greater than 100 µM and the LC50 (A498) was greater than 100 µM. For the same compound, the GI50 (U-251) was 4.12 µM, the TGI (U-251) was 32.3 µM and the LC50 (MCF7) was greater than 100 µM. It also gave a GI50 (TK-10) of 7.84 µM, a TGI (TK-10) greater than 100 µM and a GI50 [5] greater than 100 µM. The TGI [5] was greater than 100 µM, the LC50 (PC-3) was greater than 100 µM and the GI50 (T47D) was 6.89 µM. For the same compound, the TGI (T47D) was greater than 100 µM, the LC50 (MDA-MB-435 [6]) was greater than 100 µM and the LC50 (OVCAR-8) was greater than 100 µM. It also gave a GI50 (UACC-62) of 6.38 µM, a TGI (UACC-62) greater than 100 µM and an LC50 (NCI-H23 [7]) greater than 100 µM. It also gave an LC50 [8] greater than 100 µM, an LC50 (NCI-H226) greater than 100 µM and an LC50 (NCI/ADR-RES [9]) of 52.7 µM. For the same compound, the GI50 (CCRF-CEM) was 11.8 µM, the TGI (CCRF-CEM) was greater than 100 µM and the GI50 (MDA-MB-435 [10]) was 8.23 µM. It also gave a TGI (MDA-MB-435 [10]) of 17 µM, a GI50 (OVCAR-4) of 1.82 µM and a TGI (OVCAR-4) of 6.48 µM. The GI50 (KM12) was 3.65 µM, the TGI (KM12) was 25.4 µM and the LC50 (BT-549) was 72.4 µM. The GI50 (SF-295) was 3.26 µM, the TGI (SF-295) was greater than 100 µM and the GI50 (SNB-19) was 6.34 µM. For the same compound, the TGI (SNB-19) was 12.8 µM, the GI50 (SF-268) was 6.84 µM and the TGI (SF-268) was greater than 100 µM. For the same compound, the LC50 (HT-29) was greater than 100 µM.
